For orientation: IC50 means the point on the concentration scale where inhibition reaches its midpoint. A low value points to greater potency in that assay. Broadly, the clearance is the volume of plasma or blood freed of the substance per unit of time. What is called half-life is the time needed for the level to fall by half in the phase considered. Read a low half-life as fast loss. The bioavailability is dose-corrected exposure relative to a reference, in per cent. Low readings indicate poor availability, high ones good availability.

From ChEMBL document CHEMBL3621116, “Benzimidazole Derivatives as Potent JAK1-Selective Inhibitors” (J Med Chem, 2015) come the findings set out here.

The target in series [1] is T1, Tyrosine-protein kinase JAK2 (Homo sapiens, UniProt O60674). The series is described as follows: Inhibition of JAK2 (unknown origin) using 35 uM of ATP and Tyr6 peptide by Z'-LYTE kinase assay.
T1 sequence (O60674 whole entry): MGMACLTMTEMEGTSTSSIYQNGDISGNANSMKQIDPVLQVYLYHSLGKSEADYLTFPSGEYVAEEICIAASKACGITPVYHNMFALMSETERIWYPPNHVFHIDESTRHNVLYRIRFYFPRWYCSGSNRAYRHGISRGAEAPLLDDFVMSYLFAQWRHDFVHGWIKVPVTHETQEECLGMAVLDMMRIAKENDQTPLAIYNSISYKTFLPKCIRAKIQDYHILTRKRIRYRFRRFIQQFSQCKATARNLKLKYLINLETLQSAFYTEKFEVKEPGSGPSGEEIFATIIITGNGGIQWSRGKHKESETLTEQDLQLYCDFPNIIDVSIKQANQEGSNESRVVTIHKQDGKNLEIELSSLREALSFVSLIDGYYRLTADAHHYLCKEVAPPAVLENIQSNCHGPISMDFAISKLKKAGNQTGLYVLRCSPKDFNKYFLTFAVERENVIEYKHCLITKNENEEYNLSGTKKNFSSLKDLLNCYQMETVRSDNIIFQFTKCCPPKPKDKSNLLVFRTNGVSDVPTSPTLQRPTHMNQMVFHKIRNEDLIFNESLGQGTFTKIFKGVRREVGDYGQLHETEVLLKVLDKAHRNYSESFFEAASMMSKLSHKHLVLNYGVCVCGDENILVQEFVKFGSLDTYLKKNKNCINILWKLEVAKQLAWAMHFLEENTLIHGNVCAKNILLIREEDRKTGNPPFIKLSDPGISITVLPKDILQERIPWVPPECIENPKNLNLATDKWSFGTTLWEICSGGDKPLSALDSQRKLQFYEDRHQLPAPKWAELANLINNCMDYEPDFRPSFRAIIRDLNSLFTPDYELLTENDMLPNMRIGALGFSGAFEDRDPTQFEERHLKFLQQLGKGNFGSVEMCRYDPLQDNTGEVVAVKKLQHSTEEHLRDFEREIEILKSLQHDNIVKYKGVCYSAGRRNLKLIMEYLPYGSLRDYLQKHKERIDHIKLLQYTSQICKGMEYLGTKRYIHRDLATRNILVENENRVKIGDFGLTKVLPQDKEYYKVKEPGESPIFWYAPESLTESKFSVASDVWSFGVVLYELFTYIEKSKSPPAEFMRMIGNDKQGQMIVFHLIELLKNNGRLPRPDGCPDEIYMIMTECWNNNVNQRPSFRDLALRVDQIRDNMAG
The species entered for series [2] is Homo sapiens. The experiment in a line: Selectivity ratio of IC50 for JAK2 (unknown origin) using 35 uM of ATP and Tyr6 peptide to IC50 for JAK1 (unknown origin) using 87 uM of ATP and Tyr6 peptide. In short, it runs like this: (§1)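 JAK1 selectivity taken as IC50 against JAK2 or JAK3 divided by IC50 against JAK1. […] IC50s are means ± SD of three independent experiments.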

The target in series [3] is T2, Tyrosine-protein kinase JAK3 (Homo sapiens, UniProt P52333).
T2 sequence (P52333 whole entry): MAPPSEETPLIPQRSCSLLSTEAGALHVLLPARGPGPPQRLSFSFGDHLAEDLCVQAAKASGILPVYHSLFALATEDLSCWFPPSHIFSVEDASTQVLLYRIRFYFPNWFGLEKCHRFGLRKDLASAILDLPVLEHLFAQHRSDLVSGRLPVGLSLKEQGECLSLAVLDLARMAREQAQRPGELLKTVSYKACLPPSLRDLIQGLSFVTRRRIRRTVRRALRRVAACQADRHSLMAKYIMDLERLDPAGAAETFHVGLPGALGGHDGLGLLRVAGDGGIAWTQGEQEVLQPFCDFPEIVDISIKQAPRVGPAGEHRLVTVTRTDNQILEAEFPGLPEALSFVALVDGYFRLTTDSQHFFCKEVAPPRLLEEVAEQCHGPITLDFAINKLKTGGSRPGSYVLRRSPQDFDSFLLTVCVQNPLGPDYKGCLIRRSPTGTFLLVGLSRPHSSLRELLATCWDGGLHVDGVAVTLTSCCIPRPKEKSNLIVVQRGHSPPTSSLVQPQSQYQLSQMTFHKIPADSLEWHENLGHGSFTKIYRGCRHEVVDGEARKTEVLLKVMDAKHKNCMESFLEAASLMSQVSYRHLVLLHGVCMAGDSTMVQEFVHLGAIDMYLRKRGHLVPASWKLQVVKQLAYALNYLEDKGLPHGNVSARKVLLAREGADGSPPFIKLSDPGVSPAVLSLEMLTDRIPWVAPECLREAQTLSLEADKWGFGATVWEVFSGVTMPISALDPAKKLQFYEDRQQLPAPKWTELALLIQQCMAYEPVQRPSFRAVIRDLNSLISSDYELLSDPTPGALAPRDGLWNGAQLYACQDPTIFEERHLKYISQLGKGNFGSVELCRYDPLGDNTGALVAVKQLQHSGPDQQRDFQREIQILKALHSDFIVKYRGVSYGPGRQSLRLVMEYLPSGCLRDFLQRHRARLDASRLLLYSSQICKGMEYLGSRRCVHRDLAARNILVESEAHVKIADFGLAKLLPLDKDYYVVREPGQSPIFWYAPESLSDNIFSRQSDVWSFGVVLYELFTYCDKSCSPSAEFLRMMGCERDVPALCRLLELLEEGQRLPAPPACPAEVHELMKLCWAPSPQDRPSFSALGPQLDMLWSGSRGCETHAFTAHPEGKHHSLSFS
The experiment in a line: Inhibition of JAK3 (unknown origin) using 16 uM of ATP and Tyr6 peptide by Z'-LYTE kinase assay.

The species entered for series [4] is Homo sapiens. The series is described as follows: Selectivity ratio of IC50 for JAK3 (unknown origin) using 16 uM of ATP and Tyr6 peptide to IC50 for JAK1 (unknown origin) using 87 uM of ATP and Tyr6 peptide. In short, it runs like this:
as §1

In series [5] the target is T3, Tyrosine-protein kinase JAK1 (Homo sapiens, UniProt P23458). The experiment in a line: Inhibition of JAK1 (unknown origin) using 87 uM of ATP and Tyr6 peptide by Z'-LYTE kinase assay.
T3 sequence (P23458 whole entry): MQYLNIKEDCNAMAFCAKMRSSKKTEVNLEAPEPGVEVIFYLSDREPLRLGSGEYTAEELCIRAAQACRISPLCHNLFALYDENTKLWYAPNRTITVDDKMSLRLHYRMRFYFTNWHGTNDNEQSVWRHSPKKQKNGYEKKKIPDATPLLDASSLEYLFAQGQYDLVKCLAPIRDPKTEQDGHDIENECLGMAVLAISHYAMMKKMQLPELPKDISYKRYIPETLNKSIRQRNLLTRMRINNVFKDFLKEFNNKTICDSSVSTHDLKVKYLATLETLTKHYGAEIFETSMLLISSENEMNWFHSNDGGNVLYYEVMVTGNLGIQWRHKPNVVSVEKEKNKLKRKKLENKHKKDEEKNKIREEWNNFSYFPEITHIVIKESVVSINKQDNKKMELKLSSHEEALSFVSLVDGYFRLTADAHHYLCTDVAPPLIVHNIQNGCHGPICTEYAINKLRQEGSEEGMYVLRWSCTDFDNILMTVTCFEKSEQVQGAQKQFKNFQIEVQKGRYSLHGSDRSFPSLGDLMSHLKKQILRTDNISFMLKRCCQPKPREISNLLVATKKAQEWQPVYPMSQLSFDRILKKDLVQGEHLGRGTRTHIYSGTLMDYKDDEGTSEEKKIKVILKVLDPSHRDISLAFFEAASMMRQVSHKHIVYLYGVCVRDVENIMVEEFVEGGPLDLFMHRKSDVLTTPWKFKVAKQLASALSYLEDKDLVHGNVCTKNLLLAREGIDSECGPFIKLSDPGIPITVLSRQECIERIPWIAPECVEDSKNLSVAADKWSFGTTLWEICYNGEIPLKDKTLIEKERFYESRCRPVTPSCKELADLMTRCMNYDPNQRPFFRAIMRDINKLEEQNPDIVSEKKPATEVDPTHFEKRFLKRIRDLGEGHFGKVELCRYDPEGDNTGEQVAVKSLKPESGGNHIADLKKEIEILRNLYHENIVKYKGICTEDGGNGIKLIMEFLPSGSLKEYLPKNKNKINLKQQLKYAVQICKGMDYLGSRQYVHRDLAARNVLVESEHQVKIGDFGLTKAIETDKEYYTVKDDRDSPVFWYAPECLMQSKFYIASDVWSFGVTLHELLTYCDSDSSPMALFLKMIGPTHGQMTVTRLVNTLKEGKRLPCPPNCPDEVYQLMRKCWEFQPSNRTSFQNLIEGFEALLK
In series [6] the target is T4, Non-receptor tyrosine-protein kinase TYK2 (Homo sapiens, UniProt P29597). The series is described as follows: Inhibition of Tyk2 (unknown origin) using 25 uM of ATP and Tyr3 peptide by Z'-LYTE kinase assay.
T4 sequence (P29597 whole entry): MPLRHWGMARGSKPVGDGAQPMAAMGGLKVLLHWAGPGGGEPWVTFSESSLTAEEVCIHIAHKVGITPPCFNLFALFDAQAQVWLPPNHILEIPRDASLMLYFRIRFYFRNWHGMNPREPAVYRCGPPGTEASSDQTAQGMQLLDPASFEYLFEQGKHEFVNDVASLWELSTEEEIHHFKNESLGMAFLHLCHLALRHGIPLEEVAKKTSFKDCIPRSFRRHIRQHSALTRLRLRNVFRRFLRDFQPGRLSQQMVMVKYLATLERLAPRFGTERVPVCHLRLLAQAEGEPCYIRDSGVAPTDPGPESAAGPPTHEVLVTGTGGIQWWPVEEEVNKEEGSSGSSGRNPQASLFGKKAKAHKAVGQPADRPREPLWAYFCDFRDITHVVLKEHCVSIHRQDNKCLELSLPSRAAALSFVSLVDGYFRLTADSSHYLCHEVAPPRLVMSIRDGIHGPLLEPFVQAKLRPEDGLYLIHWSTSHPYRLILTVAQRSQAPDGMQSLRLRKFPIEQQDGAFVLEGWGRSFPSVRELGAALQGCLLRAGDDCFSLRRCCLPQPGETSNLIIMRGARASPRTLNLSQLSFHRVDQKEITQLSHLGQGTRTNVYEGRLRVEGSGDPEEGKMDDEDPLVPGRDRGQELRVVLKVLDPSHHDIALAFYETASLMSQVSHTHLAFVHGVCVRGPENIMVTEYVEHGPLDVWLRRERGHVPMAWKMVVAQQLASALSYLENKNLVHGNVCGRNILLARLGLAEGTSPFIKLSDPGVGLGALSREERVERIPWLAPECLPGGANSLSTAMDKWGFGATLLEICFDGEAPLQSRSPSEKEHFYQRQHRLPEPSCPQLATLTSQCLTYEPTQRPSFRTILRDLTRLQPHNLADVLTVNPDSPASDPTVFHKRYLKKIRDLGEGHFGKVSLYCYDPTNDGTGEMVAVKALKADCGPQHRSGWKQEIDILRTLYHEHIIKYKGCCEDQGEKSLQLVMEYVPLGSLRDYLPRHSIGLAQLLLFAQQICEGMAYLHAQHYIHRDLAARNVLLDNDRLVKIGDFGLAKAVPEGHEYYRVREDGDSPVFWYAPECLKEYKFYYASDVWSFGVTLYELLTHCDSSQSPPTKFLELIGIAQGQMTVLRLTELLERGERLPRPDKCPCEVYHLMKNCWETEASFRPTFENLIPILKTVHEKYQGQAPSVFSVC
Series [7] concerns the target T1, Tyrosine-protein kinase JAK2. The series is described as follows: Inhibition of JAK2 (unknown origin) using 1 mM of ATP and Tyr6 peptide by Z'-LYTE kinase assay.
Series [8] addresses T3, Tyrosine-protein kinase JAK1. The series is described as follows: Inhibition of JAK1 (unknown origin) using 1 mM of ATP and Tyr6 peptide by Z'-LYTE kinase assay.
The nature of series [9]: Plasma clearance in Sprague-Dawley rat at 5 mg/kg, iv. It is filed as ADME, organism-based. In short, it runs like this: (§2)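 Rats dosed intravenously. Steady-state volume of distribution, systemic plasma clearance and plasma half-life derived from plasma concentration data.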
Series [10] can be described thus: Volume of distribution at steady state in Sprague-Dawley rat at 5 mg/kg, iv. The format is ADME, organism-based. The settings on record: in vivo, read-out: Vdss. The method, boiled down: as §2
Series [11] has as its target T2, Tyrosine-protein kinase JAK3. The series is described as follows: Inhibition of JAK3 (unknown origin) using 1 mM of ATP and Tyr6 peptide by Z'-LYTE kinase assay.
Series [12] is described as follows: Half life in Sprague-Dawley rat at 5 mg/kg, iv. It is filed as ADME, organism-based. Particulars: in vivo. In short, it runs like this:
as §2

In series [13] the target is T4, Non-receptor tyrosine-protein kinase TYK2. The series is described as follows: Inhibition of Tyk2 (unknown origin) using 1 mM of ATP and Tyr3 peptide by Z'-LYTE kinase assay.
For series [14], the target named is T3, Tyrosine-protein kinase JAK1. The settings on record: A-431, 0.001 to 10 uM.
The nature of series [15]: Permeability of the compound by PAMPA. The format is physicochemical. The settings on record: read-out: permeability. For orientation: In PAMPA a lipid-coated filter parts donor from acceptor wells.
For series [16], the target named is T1, Tyrosine-protein kinase JAK2. The experiment in a line: Inhibition of JAK2 in human A431 cells assessed as erythropoietin-induced STAT5 phosphorylation at 0.001 to 10 uM after 2 hrs by ELISA. Particulars: A-431. It is filed as cell-based.
Series [17] can be described thus: Oral bioavailability in Sprague-Dawley rat at 10 mg/kg. It is filed as ADME, organism-based. The settings on record: in vivo.
The target of series [18] is T1, Tyrosine-protein kinase JAK2. The series is described as follows: Inhibition of JAK2 (unknown origin).
The species named for series [19] is Homo sapiens. The series is described as follows: Selectivity ratio of IC50 for JAK2 (unknown origin) to IC50 for JAK1 (unknown origin) by cell based assay.

SMILES strings stand for the structures. The source made the active and inactive calls.

`NCCn1c(-c2ccccc2)nc2cc(C(N)=O)ccc21`: the 50% inhibitory concentration (IC50) in series [1] was determined as 2.8 µM; in [3] it was 14.1 µM; in series [5] it was 11.6 µM; in [6], 4.2 µM. Further, the Ratio IC50 in the series listed under Homo sapiens [2] is 0.2; in the series filed under Homo sapiens [4], 1.
Take `NCCn1c(-c2cccnc2N)nc2cc(C(N)=O)ccc21`: the IC50 in series [1] was 4.7 µM; in series [3] it was 1.9 µM; in series [5], 8.1 µM; in series [6], 4.3 µM. The Ratio IC50 turned out to be 0.6 in the series filed under Homo sapiens [2] and 0.2 in the series listed under Homo sapiens [4].
With `NCCCc1nc2cc(C(N)=O)ccc2n1CCN`, the IC50 was 1.6 µM in [1], 1.1 µM in [3], 2.2 µM in series [5] and 2.5 µM in series [6]. The Ratio IC50 is 0.7 in the series listed under Homo sapiens [2] and 0.5 in the series listed under Homo sapiens [4].
Take `NCCCn1c(CCN)nc2cc(C(N)=O)ccc21`: the IC50 was 2.2 µM in [1], 1.5 µM in [3], 6.1 µM in [5] and 6.4 µM in [6]. The Ratio IC50 in the series listed under Homo sapiens [2] was 0.4; in the series listed under Homo sapiens [4], 0.2.
For `NCCc1nc2cc(C(N)=O)ccc2n1CCN`, the IC50 in series [1] worked out at 2.9 µM; in series [3], 1.5 µM; in series [5], 0.1 µM; in [6], 3.1 µM. The Ratio IC50 came to 29 in the series filed under Homo sapiens [2] and 15 in the series filed under Homo sapiens [4].
Consider `NCCn1c(C2CCNCC2)nc2cc(C(N)=O)ccc21`, for which the IC50 is 437 µM in [7]; 3.15 µM in [1]; 5.7 µM in [8]; 232 µM in series [11]; 1.26 µM in series [3]; 759 µM in series [13]. In addition, the figures for the IC50 in series [5] and in [6] were 0.05 µM and 3.7 µM, respectively. The clearance in series [9] is 6.67 mL/min/kg. Further, the Vd in [10] was found to be 0.5 L/kg. The compound also had a half-life in series [12] of 9.1 h. Also, the Ratio IC50 in the series listed under Homo sapiens [2] stood at 63; in the series listed under Homo sapiens [4], 25. The inhibition entry in [14] and in series [16] was “inactive” throughout. Further, the Papp in series [15] worked out at 0.1 ×10⁻⁶ cm/s. In [17], this compound came in with a bioavailability of 0.7%.
`CC(C)c1ccc(-c2nc3cc(C(N)=O)ccc3n2CCN)cc1`: the IC50 in series [1] was found to be 5.9 µM; in series [3] it was 1.9 µM; in series [5], 3.1 µM; in series [6], 2.7 µM. Moreover, the figures for the Ratio IC50 in the series listed under Homo sapiens [2] and in the series filed under Homo sapiens [4] were 2 and 0.6, respectively.
As to `NCCn1c(-c2cncnc2)nc2cc(C(N)=O)ccc21`, the IC50 in [1] is 1.6 µM; in series [3], 2.5 µM; in series [5], 3.4 µM; in series [6] it was 2.8 µM. In addition, the values for the Ratio IC50 in the series listed under Homo sapiens [2] and in the series listed under Homo sapiens [4] were 0.5 and 0.7, respectively.
As to `Cc1ccc(-c2nc3cc(C(N)=O)ccc3n2CCN)cc1`, the IC50 in series [1] was 2.6 µM; in series [3] it was 2.3 µM; in series [5] it was 3.7 µM; in series [6], 3.5 µM. In addition, the values for the Ratio IC50 in the series listed under Homo sapiens [2] and in the series filed under Homo sapiens [4] were 0.7 and 0.6, respectively.
With `NCCn1c(-c2ccc(O)cc2O)nc2cc(C(N)=O)ccc21`, the concentration for half-maximal inhibition (IC50) was determined as 2.5 µM in series [1], 2.9 µM in series [3], 3.1 µM in series [5] and 3.7 µM in [6]. Also, the values for the Ratio IC50 in the series filed under Homo sapiens [2] and in the series listed under Homo sapiens [4] were 0.8 and 0.9, respectively.
For `N#Cc1ccc(-c2nc3cc(C(N)=O)ccc3n2CCN)cc1`, the IC50 worked out at 2.6 µM in series [1], 1.9 µM in [3], 2.9 µM in [5] and 2.5 µM in series [6]. For the same compound, the Ratio IC50 in the series listed under Homo sapiens [2] is 0.9; in the series listed under Homo sapiens [4], 0.7.
`NCCn1c(-c2ccc(O)cc2)nc2cc(C(N)=O)ccc21`: the IC50 in series [1] was found to be 1.3 µM; in [3] it was 2.4 µM; in series [5], 0.1 µM; in series [6], 3.2 µM. The results for the Ratio IC50 in the series filed under Homo sapiens [2] and in the series filed under Homo sapiens [4] were 11 and 20, respectively.
`CC[C@@](C)(Nc1ccnc(-c2c[nH]c3ncccc23)n1)C(=O)NCC(F)(F)F` [DECERNOTINIB] yielded an IC50 in series [18] of 0.013 µM.
On to `NCCn1c(-c2ccc(C(F)(F)F)cc2)nc2cc(C(N)=O)ccc21`, for which the concentration for half-maximal inhibition (IC50) in series [1] was determined as 4.8 µM; in series [3], 2.1 µM; in series [5] it was 9.3 µM; in series [6], 3.2 µM. The Ratio IC50 came to 0.5 in the series listed under Homo sapiens [2] and 0.2 in the series filed under Homo sapiens [4].
Take `NCCn1c(-c2ccncc2)nc2cc(C(N)=O)ccc21`: the IC50 is 13.5 µM in series [1], 10.5 µM in series [3], 32.4 µM in series [5] and 5.8 µM in [6]. Also, the Ratio IC50 in the series listed under Homo sapiens [2] stood at 0.4; in the series listed under Homo sapiens [4], 0.3.
In the case of `NCCCn1c(-c2ccccc2)nc2cc(C(N)=O)ccc21`, the IC50 came out at 20.5 µM in series [1], 1.8 µM in series [3], 11.3 µM in [5] and 2.7 µM in series [6]. Moreover, the Ratio IC50 in the series filed under Homo sapiens [2] is 2; in the series listed under Homo sapiens [4] it was 0.2.
As for `CC[C@@H]1CN(C(=O)NCC(F)(F)F)C[C@@H]1c1cnc2cnc3[nH]ccc3n12`, the Ratio IC50 in the series listed under Homo sapiens [19] was 74.
In the case of `NCCn1c(C2CCCCC2)nc2cc(C(N)=O)ccc21`, the IC50 in [1] is 4.1 µM; in [3], 2.5 µM; in series [5] it was 4.3 µM; in series [6], 3.3 µM. In addition, the values for the Ratio IC50 in the series filed under Homo sapiens [2] and in the series listed under Homo sapiens [4] were 1 and 0.6, respectively.
